Assay results taken from ChEMBL document CHEMBL4715736, “Identification of anticancer agents based on the thieno[2,3-b]pyridine and 1H-pyrazole molecular scaffolds” (2016).

Tests used:
Format in all cases: functional
Settings in all cases: read-out: Activity
[1] = tested on: MDA-MB-468; assay: Growth inhibition of human MDA-MB-468 cells assessed as cell growth at 10 uM incubated for 48 hrs by sulforhodamine B assay relative to control
Procedure, shortened: (§1)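 Submitted to the NCI Developmental Therapeutics Program for the NCI60 human tumour cell line panel. First screen at a single 10 µM concentration. Read-out is growth relative to untreated control cells set at 100%.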

[2] = tested on: RPMI-8226; assay: Growth inhibition of human RPMI-8226 cells assessed as cell growth at 10 uM incubated for 48 hrs by sulforhodamine B assay relative to control
Procedure, shortened: (§2)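 Run by the NCI Developmental Therapeutics Program as part of its 60-line human tumour panel. Each compound tested at a single 10 µM dose. Growth expressed as % relative to untreated control cells (100%).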

[3] = tested on: LOX IMVI; assay: Growth inhibition of human LOX IMVI cells assessed as cell growth at 10 uM incubated for 48 hrs by sulforhodamine B assay relative to control; procedure, shortened: as §1
[4] = tested on: SF-295; assay: Growth inhibition of human SF-295 cells assessed as cell growth at 10 uM incubated for 48 hrs by sulforhodamine B assay relative to control; procedure, shortened: as §2
[5] = tested on: HCC 2998; assay: Growth inhibition of human HCC 2998 cells assessed as cell growth at 10 uM incubated for 48 hrs by sulforhodamine B assay relative to control
Procedure, shortened: (§3)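 NCI Developmental Therapeutics Program NCI60 panel. Compounds that were active in the 10 µM one-dose screen went on to dose–response testing. Growth at each concentration is expressed relative to untreated control (100%). GI50 (concentration giving 50% of maximal inhibition of proliferation) and TGI (concentration giving total growth inhibition) were derived from the curves.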

[6] = tested on: SNB-19; assay: Growth inhibition of human SNB-19 cells assessed as cell growth at 10 uM incubated for 48 hrs by sulforhodamine B assay relative to control; procedure, shortened: as §2
[7] = tested on: SF-539; assay: Growth inhibition of human SF-539 cells assessed as cell growth at 10 uM incubated for 48 hrs by sulforhodamine B assay relative to control; procedure, shortened: as §2
[8] = tested on: DU-145; assay: Growth inhibition of human DU-145 cells assessed as cell growth at 10 uM incubated for 48 hrs by sulforhodamine B assay relative to control; procedure, shortened: as §3
[9] = tested on: ACHN; assay: Growth inhibition of human ACHN cells assessed as cell growth at 10 uM incubated for 48 hrs by sulforhodamine B assay relative to control
Procedure, shortened: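 NCI Developmental Therapeutics Program NCI60 human tumour cell line panel, one-dose primary screen with every compound at 10 µM. Growth is expressed as % of untreated control cells (100%).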

[10] = tested on: OVCAR-3; assay: Growth inhibition of human OVCAR-3 cells assessed as cell growth at 10 uM incubated for 48 hrs by sulforhodamine B assay relative to control; procedure, shortened: as §2
[11] = tested on: NCI-H23; assay: Growth inhibition of human NCI-H23 cells assessed as cell growth at 10 uM incubated for 48 hrs by sulforhodamine B assay relative to control; procedure, shortened: as §1
[12] = tested on: CCRF-CEM; assay: Growth inhibition of human CCRF-CEM cells assessed as cell growth at 10 uM incubated for 48 hrs by sulforhodamine B assay relative to control; procedure, shortened: as §3
[13] = tested on: MCF7; assay: Growth inhibition of human MCF7 cells assessed as cell growth at 10 uM incubated for 48 hrs by sulforhodamine B assay relative to control; procedure, shortened: as §1
[14] = tested on: Malme-3M; assay: Growth inhibition of human Malme-3M cells assessed as cell growth at 10 uM incubated for 48 hrs by sulforhodamine B assay relative to control; procedure, shortened: as §1
[15] = tested on: A549; assay: Growth inhibition of human A549/ATCC cells assessed as cell growth at 10 uM incubated for 48 hrs by sulforhodamine B assay relative to control; procedure, shortened: as §3
[16] = tested on: SK-MEL-5; assay: Growth inhibition of human SK-MEL-5 cells assessed as cell growth at 10 uM incubated for 48 hrs by sulforhodamine B assay relative to control; procedure, shortened: as §2
[17] = tested on: U-251; assay: Growth inhibition of human U-251 cells assessed as cell growth at 10 uM incubated for 48 hrs by sulforhodamine B assay relative to control; procedure, shortened: as §2
[18] = tested on: NCI-H460; assay: Growth inhibition of human NCI-H460 cells assessed as cell growth at 10 uM incubated for 48 hrs by sulforhodamine B assay relative to control; procedure, shortened: as §1
[19] = tested on: OVCAR-5; assay: Growth inhibition of human OVCAR-5 cells assessed as cell growth at 10 uM incubated for 48 hrs by sulforhodamine B assay relative to control; procedure, shortened: as §2
[20] = tested on: SN12C; assay: Growth inhibition of human SN12C cells assessed as cell growth at 10 uM incubated for 48 hrs by sulforhodamine B assay relative to control; procedure, shortened: as §2
[21] = tested on: HOP-62; assay: Growth inhibition of human HOP-62 cells assessed as cell growth at 10 uM incubated for 48 hrs by sulforhodamine B assay relative to control; procedure, shortened: as §1
[22] = tested on: RXF 393; assay: Growth inhibition of human RXF 393 cells assessed as cell growth at 10 uM incubated for 48 hrs by sulforhodamine B assay relative to control; procedure, shortened: as §2
[23] = tested on: SK-MEL-28; assay: Growth inhibition of human SK-MEL-28 cells assessed as cell growth at 10 uM incubated for 48 hrs by sulforhodamine B assay relative to control; procedure, shortened: as §2
[24] = tested on: KM12; assay: Growth inhibition of human KM12 cells assessed as cell growth at 10 uM incubated for 48 hrs by sulforhodamine B assay relative to control; procedure, shortened: as §1
[25] = tested on: UACC-62; assay: Growth inhibition of human UACC-62 cells assessed as cell growth at 10 uM incubated for 48 hrs by sulforhodamine B assay relative to control; procedure, shortened: as §2
[26] = tested on: COLO 205; assay: Growth inhibition of human COLO 205 cells assessed as cell growth at 10 uM incubated for 48 hrs by sulforhodamine B assay relative to control; procedure, shortened: as §3
[27] = tested on: HCT-116; assay: Growth inhibition of human HCT-116 cells assessed as cell growth at 10 uM incubated for 48 hrs by sulforhodamine B assay relative to control; procedure, shortened: as §1
[28] = tested on: UACC-257; assay: Growth inhibition of human UACC-257 cells assessed as cell growth at 10 uM incubated for 48 hrs by sulforhodamine B assay relative to control; procedure, shortened: as §2
[29] = tested on: OVCAR-4; assay: Growth inhibition of human OVCAR-4 cells assessed as cell growth at 10 uM incubated for 48 hrs by sulforhodamine B assay relative to control; procedure, shortened: as §2
[30] = tested on: M14; assay: Growth inhibition of human M14 cells assessed as cell growth at 10 uM incubated for 48 hrs by sulforhodamine B assay relative to control; procedure, shortened: as §1
[31] = tested on: OVCAR-8; assay: Growth inhibition of human OVCAR-8 cells assessed as cell growth at 10 uM incubated for 48 hrs by sulforhodamine B assay relative to control; procedure, shortened: as §2
[32] = tested on: HOP-92; assay: Growth inhibition of human HOP-92 cells assessed as cell growth at 10 uM incubated for 48 hrs by sulforhodamine B assay relative to control; procedure, shortened: as §1
[33] = tested on: T47D; assay: Growth inhibition of human T47D cells assessed as cell growth at 10 uM incubated for 48 hrs by sulforhodamine B assay relative to control; procedure, shortened: as §2
[34] = tested on: NCI-H322M; assay: Growth inhibition of human NCI-H322M cells assessed as cell growth at 10 uM incubated for 48 hrs by sulforhodamine B assay relative to control; procedure, shortened: as §1
[35] = tested on: IGROV-1; assay: Growth inhibition of human IGROV-1 cells assessed as cell growth at 10 uM incubated for 48 hrs by sulforhodamine B assay relative to control; procedure, shortened: as §1

Compound | growth at 10 µM [1] [%] | growth at 10 µM [2] [%] | growth at 10 µM [3] [%] | growth at 10 µM [4] [%] | growth at 10 µM [5] [%] | growth at 10 µM [6] [%] | growth at 10 µM [7] [%] | growth at 10 µM [8] [%] | growth at 10 µM [9] [%] | growth at 10 µM [10] [%] | growth at 10 µM [11] [%] | growth at 10 µM [12] [%] | growth at 10 µM [13] [%] | growth at 10 µM [14] [%] | growth at 10 µM [15] [%] | growth at 10 µM [16] [%] | growth at 10 µM [17] [%] | growth at 10 µM [18] [%] | growth at 10 µM [19] [%] | growth at 10 µM [20] [%] | other results
COc1ccc(-c2ccn(S(=O)(=O)c3ccc(C)cc3)n2)cc1 | 46.1 | 69 | 84.2 | 78.5 | 86.9 | 94.5 | 97 | 93.7 | 91.6 | 89.3 | 67.9 | 85.7 | 88.3 | 88.4 | 79.7 | 68.3 | 81.9 | 81 | 112 | 86.9 | growth at 10 µM [21]: 108%; growth at 10 µM [22]: 86.3%; growth at 10 µM [23]: 103%; growth at 10 µM [24]: 89.7%; growth at 10 µM [25]: 70.9%; growth at 10 µM [26]: 112%; growth at 10 µM [27]: 73.5%; growth at 10 µM [28]: 79.9%; growth at 10 µM [29]: 62%; growth at 10 µM [30]: 90%; growth at 10 µM [31]: 83.4%; growth at 10 µM [32]: 79.9%; growth at 10 µM [33]: 48%; growth at 10 µM [34]: 96.7%; growth at 10 µM [35]: 81.5%
COc1ccc(S(=O)(=O)n2ccc(-c3ccc(OC(C)C)cc3)n2)cc1 | 68.7 | 70.7 | 94.1 | 90 | 103 | 100 | 97 | 94.3 | 95.8 | 90.4 | 83.8 | 72.6 | 93.8 | 107 | 86 | 91.9 | 95.3 | 84.5 | 80.7 | 90.6 | growth at 10 µM [21]: 126%; growth at 10 µM [22]: 100%; growth at 10 µM [23]: 95.3%; growth at 10 µM [24]: 92%; growth at 10 µM [25]: 64.1%; growth at 10 µM [26]: 111%; growth at 10 µM [27]: 79%; growth at 10 µM [28]: 99.2%; growth at 10 µM [29]: 67.7%; growth at 10 µM [30]: 84.5%; growth at 10 µM [31]: 94.6%; growth at 10 µM [32]: 75.7%; growth at 10 µM [33]: 72.3%; growth at 10 µM [34]: 99.3%; growth at 10 µM [35]: 91%
